Results from ChEMBL document CHEMBL1782004, “Pyrimidine nucleotides with 4-alkyloxyimino and terminal tetraphosphate δ-ester modifications as selective agonists of the P2Y(4) receptor” (J Med Chem, 2011).
Active and inactive are the calls of the source. The rule behind the calls is not given here.

Columns and labels:
P2Y purinoceptor 2 [1] = target: T1, P2Y purinoceptor 2 (Homo sapiens, UniProt P41231); assay: Agonist activity at human recombinant P2Y2 receptor expressed in human 1321N1 cells assessed as [3H]inositol phosphate production after 30 mins by scintillation proximity assay; type: functional, cell-based
T1 sequence (P41231 whole entry): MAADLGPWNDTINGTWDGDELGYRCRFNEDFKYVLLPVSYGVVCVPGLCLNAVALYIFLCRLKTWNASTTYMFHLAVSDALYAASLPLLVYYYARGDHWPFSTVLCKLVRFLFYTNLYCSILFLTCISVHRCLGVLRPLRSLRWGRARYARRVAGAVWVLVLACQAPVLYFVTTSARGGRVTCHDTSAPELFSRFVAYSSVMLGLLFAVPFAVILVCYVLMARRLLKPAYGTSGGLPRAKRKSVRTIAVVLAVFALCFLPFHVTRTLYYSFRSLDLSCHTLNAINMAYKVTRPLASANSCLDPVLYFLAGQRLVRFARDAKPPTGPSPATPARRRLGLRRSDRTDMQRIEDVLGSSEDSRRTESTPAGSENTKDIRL
In short: (§1)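 Stable 1321N1 human astrocytoma lines expressing human P2Y2, P2Y4 or P2Y6 were seeded at 20,000 cells/well two days ahead. Cells were then challenged with agonist in HEPES pH 7.3/HBSS containing LiCl for 30 min at 37°C. The reaction was stopped with ice-cold 50 mM formic acid and [3H]inositol phosphates were read by SPA.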

P2Y purinoceptor 6 [2] = target: T2, P2Y purinoceptor 6 (Homo sapiens, UniProt Q15077); assay: Agonist activity at human recombinant P2Y6 receptor expressed in human 1321N1 cells assessed as [3H]inositol phosphate production at 10 uM after 30 mins by scintillation proximity assay; type: functional, cell-based
T2 sequence (Q15077 whole entry): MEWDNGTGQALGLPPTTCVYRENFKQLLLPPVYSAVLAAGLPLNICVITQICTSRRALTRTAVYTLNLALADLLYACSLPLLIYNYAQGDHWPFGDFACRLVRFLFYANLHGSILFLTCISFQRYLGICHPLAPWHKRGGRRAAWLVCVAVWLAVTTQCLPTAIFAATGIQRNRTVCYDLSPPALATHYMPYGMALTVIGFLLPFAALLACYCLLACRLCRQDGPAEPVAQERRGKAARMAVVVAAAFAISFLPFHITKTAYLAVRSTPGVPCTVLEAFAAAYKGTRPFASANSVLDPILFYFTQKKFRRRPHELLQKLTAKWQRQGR

P2Y purinoceptor 4 [3] = target: T3, P2Y purinoceptor 4 (Homo sapiens, UniProt P51582); assay: Agonist activity at human recombinant P2Y4 receptor expressed in human 1321N1 cells assessed as [3H]inositol phosphate production at 10 uM after 30 mins by scintillation proximity assay; type: functional, cell-based
T3 sequence (P51582 whole entry): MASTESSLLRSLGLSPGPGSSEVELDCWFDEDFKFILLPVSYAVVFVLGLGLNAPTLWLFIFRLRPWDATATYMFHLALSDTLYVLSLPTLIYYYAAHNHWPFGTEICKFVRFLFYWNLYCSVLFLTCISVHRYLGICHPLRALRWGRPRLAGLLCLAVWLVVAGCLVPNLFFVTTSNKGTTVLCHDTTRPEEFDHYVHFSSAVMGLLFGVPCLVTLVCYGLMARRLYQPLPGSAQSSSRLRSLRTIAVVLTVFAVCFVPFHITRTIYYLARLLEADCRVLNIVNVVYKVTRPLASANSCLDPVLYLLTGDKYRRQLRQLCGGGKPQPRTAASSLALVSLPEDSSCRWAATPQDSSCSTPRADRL

P2Y purinoceptor 4 [4] = target: T3, P2Y purinoceptor 4; assay: Agonist activity at human recombinant P2Y4 receptor expressed in human 1321N1 cells assessed as [3H]inositol phosphate production after 30 mins by scintillation proximity assay; type: functional, cell-based
In short: as §1, with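 “ahead. They were labelled for 16 h with 1.0 μCi myo-[3H]inositol in serum-free, inositol-free DMEM.” for “ahead.”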

P2Y purinoceptor 6 [5] = target: T2, P2Y purinoceptor 6; assay: Agonist activity at human recombinant P2Y6 receptor expressed in human 1321N1 cells assessed as [3H]inositol phosphate production after 30 mins by scintillation proximity assay; type: functional, cell-based
In short: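 1321N1 astrocytoma cells stably expressing human P2Y6, seeded 2 days ahead and labelled 16 h with myo-[3H]inositol in serum-free inositol-free DMEM. Agonist added as five-fold concentrate in HEPES pH 7.3/HBSS with 50 mM LiCl, 30 min at 37°C. Stopped with ice-cold 50 mM formic acid. EC50 from four-parameter logistic fit; triplicates, three to six experiments; UDP reference curve.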

P2Y purinoceptor 2 [6] = target: T1, P2Y purinoceptor 2; assay: Ratio of EC50 for human recombinant P2Y2 receptor expressed in human 1321N1 cells to EC50 for human recombinant P2Y4 receptor expressed in human 1321N1 cells; type: cell-based
1321-N1 = assay: Ratio of EC50 for human recombinant P2Y6 receptor expressed in human 1321N1 cells to EC50 for human recombinant P2Y4 receptor expressed in human 1321N1 cells; type: cell-based
P2Y purinoceptor 2 [7] = target: T1, P2Y purinoceptor 2; assay: Agonist activity at human recombinant P2Y2 receptor expressed in human 1321N1 cells assessed as [3H]inositol phosphate production at 10 uM after 30 mins by scintillation proximity assay; type: functional, cell-based
Oocyte = assay: Ratio of EC50 for rat P2Y2 expressed in Xenopus oocytes to EC50 for rat P2Y4 expressed in Xenopus oocytes; type: cell-based
[8] = Ratio of EC50 for P2Y6 to EC50 for P2Y2
[9] = Ratio of EC50 for P2Y4 to EC50 for P2Y2
P2Y purinoceptor 2 [10] = target: T1, P2Y purinoceptor 2; assay: Agonist activity at human P2Y2; type: functional
P2Y purinoceptor 4 [11] = target: T3, P2Y purinoceptor 4; assay: Agonist activity at human P2Y4; type: functional

| Compound | EC50 (P2Y purinoceptor 2 [1]) | Activity (P2Y purinoceptor 6 [2]) | EC50 (P2Y purinoceptor 4 [4]) | EC50 (P2Y purinoceptor 6 [5]) | further results |
| --- | --- | --- | --- | --- | --- |
| O=c1ccn([C@@H]2O[C@H](COP(=O)(O)OP(=O)(O)OP(=O)(O)OP(=O)(O)Oc3ccc(Cl)cc3)[C@@H](O)[C@H]2O)c(=O)[nH]1 | 6600 nM | – | – | – | – |
| O=c1ccn([C@@H]2O[C@H](COP(=O)(O)OP(=O)(O)OP(=O)(O)OP(=O)(O)Oc3ccc([N+](=O)[O-])cc3)[C@@H](O)[C@H]2O)c(=O)[nH]1 | 4850 nM | < 50% | – | – | Activity (P2Y purinoceptor 4 [3]): < 50% |
| O=c1ccn([C@@H]2O[C@H](COP(=O)(O)OP(=O)(O)OP(=O)(O)OP(=O)(O)O[C@H]3OC[C@@H](O)[C@H](O)[C@H]3O)[C@@H](O)[C@H]2O)c(=O)[nH]1 | 2770 nM | – | 620 nM | 4900 nM | – |
| O=c1ccn([C@@H]2O[C@H](COP(=O)(O)OP(=O)(O)C(Cl)(Cl)P(=O)(O)O)[C@@H](O)[C@H]2O)c(=S)[nH]1 | – | inactive | – | – | Activity (P2Y purinoceptor 4 [3]): inactive |
| O=c1ccn([C@@H]2O[C@H](COP(=O)(O)OP(=O)(O)OP(=O)(O)OP(=O)(O)O[C@H]3O[C@H](CO)[C@@H](O)[C@H](F)[C@H]3O)[C@@H](O)[C@H]2O)c(=O)[nH]1 | 710 nM | – | 62 nM | 950 nM | Ratio EC50 (P2Y purinoceptor 2 [6]): 11.5; Ratio EC50 (1321-N1): 15.3 |
| CONc1ccn([C@@H]2O[C@H](COP(=O)(O)OP(=O)(O)OP(=O)(O)OP(=O)(O)O[C@H]3O[C@H](CO)[C@@H](O)[C@H](F)[C@H]3O)[C@@H](O)[C@H]2O)c(=O)n1 | 500 nM | – | 310 nM | 1440 nM | – |
| O=c1ccn([C@@H]2O[C@H](COP(=O)(O)OP(=O)(O)C(Cl)(Cl)P(=O)(O)OP(=O)(O)O[C@H]3O[C@H](CO)[C@@H](O)[C@H](O)[C@H]3O)[C@@H](O)[C@H]2O)c(=O)[nH]1 | – | inactive | – | – | Activity (P2Y purinoceptor 4 [3]): inactive; Activity (P2Y purinoceptor 2 [7]): < 50% |
| O=c1[nH]/c(=N\OCCCc2ccccc2)ccn1[C@@H]1O[C@H](COP(=O)(O)OP(=O)(O)OP(=O)(O)O)[C@@H](O)[C@H]1O | – | – | – | – | Ratio EC50 (P2Y purinoceptor 2 [6]): 28; Ratio EC50 (1321-N1): 32 |
| O=c1ccn([C@@H]2O[C@H](COP(=O)(O)OP(=O)(O)C(Cl)(Cl)P(=O)(O)O)[C@@H](O)[C@H]2O)c(=O)[nH]1 | 9600 nM | < 50% | – | – | Activity (P2Y purinoceptor 4 [3]): inactive |
| O=c1ccn([C@@H]2O[C@H](COP(=O)(O)OP(=O)(O)OP(=O)(O)OP(=O)(O)Oc3cccc(Cl)c3)[C@@H](O)[C@H]2O)c(=O)[nH]1 | 840 nM | – | – | 3690 nM | Activity (P2Y purinoceptor 4 [3]): inactive |
| O=P(O)(O)OP(=O)(O)OP(=O)(O)OC[C@H]1O[C@@H](n2cnc3c(O)ncnc32)[C@H](O)[C@@H]1O | – | – | – | – | Ratio EC50 (Oocyte): 13 |
| O=C(O)[C@H]1O[C@H](OP(=O)(O)OP(=O)(O)OP(=O)(O)OP(=O)(O)OC[C@H]2O[C@@H](n3ccc(=O)[nH]c3=O)[C@H](O)[C@@H]2O)[C@H](O)[C@@H](O)[C@@H]1O | 490 nM | – | 227 nM | 1650 nM | – |
| O=c1ccn([C@@H]2O[C@H](COP(=O)(O)OP(=O)(O)OP(=O)(O)OP(=O)(O)O[C@H]3O[C@H](CO)[C@@H](O)[C@H](O)[C@H]3O)[C@@H](O)[C@H]2O)c(=O)[nH]1 | – | – | – | – | Ratio EC50 [8]: 26; Ratio EC50 [9]: 7 |
| CC(C)(C)O/N=c1/ccn([C@@H]2O[C@H](COP(=O)(O)OP(=O)(O)OP(=O)(O)O)[C@@H](O)[C@H]2O)c(=O)[nH]1 | – | < 50% | – | – | – |
| O=c1ccn([C@@H]2O[C@H](COP(=O)(O)OP(=O)(O)OP(=O)(O)OP(=O)(O)O[C@H]3O[C@H](CO)[C@@H](O)[C@H](O)[C@H]3F)[C@@H](O)[C@H]2O)c(=O)[nH]1 | – | < 50% | – | – | Activity (P2Y purinoceptor 4 [3]): < 50%; Activity (P2Y purinoceptor 2 [7]): < 50% |
| O=c1[nH]/c(=N\OCc2ccccc2)ccn1[C@@H]1O[C@H](COP(=O)(O)OP(=O)(O)OP(=O)(O)OP(=O)(O)O[C@H]2O[C@H](CO)[C@@H](O)[C@H](F)[C@H]2O)[C@@H](O)[C@H]1O | 2640 nM | – | 670 nM | 7510 nM | – |

| Compound | EC50 (P2Y purinoceptor 2 [1]) | Activity (P2Y purinoceptor 6 [2]) | EC50 (P2Y purinoceptor 4 [4]) | EC50 (P2Y purinoceptor 6 [5]) | further results |
| --- | --- | --- | --- | --- | --- |
| O=c1ccn([C@@H]2O[C@H](COP(=O)(O)OP(=O)(O)OP(=O)(O)OP(=O)(O)O[C@H]3O[C@H](CO)[C@@H](O)[C@@H](O)[C@H]3O)[C@@H](O)[C@H]2O)c(=O)[nH]1 | 770 nM | – | 183 nM | 1170 nM | – |
| O=c1nc(NOCCCc2ccccc2)ccn1[C@@H]1O[C@H](COP(=O)(O)OP(=O)(O)OP(=O)(O)O)[C@@H](O)[C@H]1O | 640 nM | – | 23 nM | 740 nM | – |
| O=c1ccn([C@@H]2O[C@H](COP(=O)(O)OP(=O)(O)OP(=O)(O)OP(=O)(O)O[C@H]3O[C@H](CO)[C@H](O)[C@H](O)[C@H]3O)[C@@H](O)[C@H]2O)c(=O)[nH]1 | 940 nM | – | – | – | – |
| CC(C)(C)ONc1ccn([C@@H]2O[C@H](COP(=O)(O)OP(=O)(O)OP(=O)(O)O)[C@@H](O)[C@H]2O)c(=O)n1 | 1500 nM | – | 2110 nM | – | – |
| O=c1ccn([C@@H]2O[C@H](COP(=O)(O)OP(=O)(O)OP(=O)(O)OP(=O)(O)Oc3cccc([N+](=O)[O-])c3)[C@@H](O)[C@H]2O)c(=O)[nH]1 | 3330 nM | < 50% | 2540 nM | – | – |
| O=c1ccn([C@@H]2O[C@H](COP(=O)(O)OP(=O)(O)OP(=O)(O)OP(=O)(O)O[C@H]3O[C@H](CO)[C@@H](F)[C@H](O)[C@H]3O)[C@@H](O)[C@H]2O)c(=O)[nH]1 | 620 nM | – | 220 nM | 1640 nM | – |
| O=c1ccn([C@@H]2O[C@H](COP(=O)(O)OP(=O)(O)OP(=O)(O)OP(=O)(O)Oc3ccccc3)[C@@H](O)[C@H]2O)c(=O)[nH]1 | 2760 nM | inactive | – | – | Activity (P2Y purinoceptor 4 [3]): inactive |
| O=c1ccn([C@@H]2O[C@H](COP(=O)(O)OP(=O)(O)OP(=O)(O)OP(=O)(O)O[C@H]3O[C@H](CO)[C@@H](O)[C@H](O)[C@@H]3O)[C@@H](O)[C@H]2O)c(=O)[nH]1 | 3720 nM | – | 4480 nM | 12100 nM | – |
| COc1cccc(OP(=O)(O)OP(=O)(O)OP(=O)(O)OP(=O)(O)OC[C@H]2O[C@@H](n3ccc(=O)[nH]c3=O)[C@H](O)[C@@H]2O)c1 | – | < 50% | – | – | Activity (P2Y purinoceptor 4 [3]): inactive; Activity (P2Y purinoceptor 2 [7]): < 50% |
| O=c1ccn([C@@H]2O[C@H](COP(=O)(O)OP(=O)(O)OP(=O)(O)O)[C@@H](O)[C@H]2O)c(=O)[nH]1 [URIDINE TRIPHOSPHATE] | 55 nM | – | 80 nM | – | – |
| CC(=O)N[C@H]1[C@@H](OP(=O)(O)OP(=O)(O)OP(=O)(O)OP(=O)(O)OC[C@H]2O[C@@H](n3ccc(=O)[nH]c3=O)[C@H](O)[C@@H]2O)O[C@H](CO)[C@@H](O)[C@@H]1O | 1890 nM | – | 910 nM | 5460 nM | – |
| O=c1ccn([C@@H]2O[C@H](COP(=O)(O)OP(=O)(O)OP(=O)(O)OP(=O)(O)O)[C@@H](O)[C@H]2O)c(=O)[nH]1 | 3900 nM | – | 7300 nM | – | – |
| O=c1[nH]/c(=N\OCCc2ccccc2)ccn1[C@@H]1O[C@H](COP(=O)(O)OP(=O)(O)OP(=O)(O)O)[C@@H](O)[C@H]1O | – | – | – | – | Ratio EC50 (P2Y purinoceptor 2 [6]): 16; Ratio EC50 (1321-N1): 17 |
| COc1ccc(OP(=O)(O)OP(=O)(O)OP(=O)(O)OP(=O)(O)OC[C@H]2O[C@@H](n3ccc(=O)[nH]c3=O)[C@H](O)[C@@H]2O)cc1 | – | < 50% | – | – | Activity (P2Y purinoceptor 4 [3]): < 50%; Activity (P2Y purinoceptor 2 [7]): < 50% |
| [N-]=[N+]=N[C@@H]1[C@H](O)[C@@H](COP(=O)(O)OP(=O)(O)OP(=O)(O)O)O[C@H]1n1ccc(=O)[nH]c1=O | – | – | – | – | EC50 (P2Y purinoceptor 2 [10]): 5000 nM |
| O=c1ccn([C@@H]2O[C@H](COP(=O)(O)OP(=O)(O)OP(=O)(O)OP(=O)(O)OC[C@H]3O[C@@H](n4ccc(=O)[nH]c4=O)[C@H](O)[C@@H]3O)[C@@H](O)[C@H]2O)c(=O)[nH]1 [DIQUAFOSOL TETRASODIUM] | – | – | – | – | EC50 (P2Y purinoceptor 4 [11]): 870 nM |
